Reference: ChEMBL document CHEMBL1123208, “Quantitative structure-activity relationship of the mutagenicity of substituted N-nitroso-N-benzylmethylamines: possible implications for carcinogenicity” (J Med Chem, 1986)

Columns and labels:
Salmonella typhimurium [1] = test: compound was tested for mutagenicity against Salmonella tester strain TA 1535 with out hamster S9 mix (3 mg/plate) in cells at dose of 500 ug
[2] = Concentration in nmol/plate to induce 50 revertants/plate.; format: ADME
Method in brief: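 Ames plate incorporation, S. typhimurium TA 1535, Aroclor-induced male hamster liver S9; duplicate plates, 10-point range 1–1000 µg/plate; 37 °C, 48 h; revertants counted by hand tally. Potency index: concentration (nmol/plate) inducing 50 revertants/plate, taken from linear portion of dose–response curve.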

Salmonella typhimurium [3] = test: compound was tested for mutagenicity against Salmonella tester strain TA 1535 with hamster S9 mix (3 mg/plate) in cells at dose of 500 ug
Salmonella typhimurium [4] = test: Mutagenicity against Salmonella tester strain TA 1535 without hamster S9 mix (3 mg/plate) in cells.; format: functional, Salmonella enterica subsp. enterica serovar Typhimurium
Cricetinae gen. sp. = test: (§1) compound was tested for mutagenicity against Salmonella tester strain TA 1535 with out hamster S9 mix (3 mg/plate) in cells at dose of 50 ug; format: functional
Method in brief: (§2)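 Plate incorporation assay in S. typhimurium TA 1535 without S9 activation. Compound in Me2SO, 1–1000 µg/plate, duplicate plates, mean revertants/plate; incubated 37 °C for 48 h, colonies hand-counted. Positive if two consecutive doses gave revertants more than twice the concurrent control mean.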

Salmonella typhimurium [5] = test: as §1; format: functional, Salmonella enterica subsp. enterica serovar Typhimurium
Method in brief: as §2

Salmonella typhimurium [6] = test: compound was tested for mutagenicity against Salmonella tester strain TA 1535 with out hamster S9 mix (3 mg/plate) in cells at dose of 250 ug; format: functional, Salmonella enterica subsp. enterica serovar Typhimurium
Method in brief: as §2

Salmonella typhimurium [7] = test: compound was tested for mutagenicity against Salmonella tester strain TA 1535 with out hamster S9 mix (3 mg/plate) in cells at dose of 5 ug; format: functional, Salmonella enterica subsp. enterica serovar Typhimurium
Method in brief: as §2

Salmonella typhimurium [8] = test: compound was tested for mutagenicity against Salmonella tester strain TA 1535 with out hamster S9 mix (3 mg/plate) in cells at dose of 1000 ug; format: functional, Salmonella enterica subsp. enterica serovar Typhimurium
Method in brief: as §2

Salmonella typhimurium [9] = test: compound was tested for mutagenicity against Salmonella tester strain TA 1535 with out hamster S9 mix (3 mg/plate) in cells.; format: functional, Salmonella enterica subsp. enterica serovar Typhimurium
Method in brief: as §2

Salmonella typhimurium [10] = test: compound was tested for mutagenicity against Salmonella tester strain TA 1535 with hamster S9 mix (3 mg/plate) in cells at dose of 1 ug; format: functional, Salmonella enterica subsp. enterica serovar Typhimurium
Method in brief: as §2, with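 “with Aroclor-induced male hamster liver” for “without”, “(3 mg/plate).” for “activation.”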

Salmonella typhimurium [11] = test: compound was tested for mutagenicity against Salmonella tester strain TA 1535 with hamster S9 mix (3 mg/plate) in cells at dose of 250 ug; format: functional, Salmonella enterica subsp. enterica serovar Typhimurium
Method in brief: as §2, with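 “with Aroclor-induced male hamster liver” for “without”, “(3 mg/plate).” for “activation.”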

Salmonella typhimurium [12] = test: compound was tested for mutagenicity against Salmonella tester strain TA 1535 with out hamster S9 mix (3 mg/plate) in cells at dose of 500 ug; format: functional, Salmonella enterica subsp. enterica serovar Typhimurium
Method in brief: as §2

Salmonella typhimurium [13] = test: compound was tested for mutagenicity against Salmonella tester strain TA 1535 with hamster S9 mix (3 mg/plate) in cells at dose of 25 ug; format: functional, Salmonella enterica subsp. enterica serovar Typhimurium
Method in brief: as §2, with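 “with Aroclor-induced male hamster liver” for “without”, “(3 mg/plate).” for “activation.”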

Salmonella typhimurium [14] = test: compound was tested for mutagenicity against Salmonella tester strain TA 1535 with hamster S9 mix (3 mg/plate) in cells at dose of 50 ug; format: functional, Salmonella enterica subsp. enterica serovar Typhimurium
Method in brief: as §2, with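 “with Aroclor-induced male hamster liver” for “without”, “(3 mg/plate).” for “activation.”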

Salmonella typhimurium [15] = test: compound was tested for mutagenicity against Salmonella tester strain TA 1535 with hamster S9 mix (3 mg/plate) in cells at dose of 1000 ug; format: functional, Salmonella enterica subsp. enterica serovar Typhimurium
Method in brief: as §2, with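 “with Aroclor-induced male hamster liver” for “without”, “(3 mg/plate).” for “activation.”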

Salmonella typhimurium [16] = test: compound was tested for mutagenicity against Salmonella tester strain TA 1535 with hamster S9 mix (3 mg/plate) in cells at dose of 500 ug; format: functional, Salmonella enterica subsp. enterica serovar Typhimurium
Method in brief: as §2, with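 “with Aroclor-induced male hamster liver” for “without”, “(3 mg/plate).” for “activation.”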

Salmonella typhimurium [17] = test: compound was tested for mutagenicity against Salmonella tester strain TA 1535 with out hamster S9 mix (3 mg/plate) in cells at dose of 2.5 ug; format: functional, Salmonella enterica subsp. enterica serovar Typhimurium
Method in brief: as §2

Salmonella typhimurium [18] = test: compound was tested for mutagenicity against Salmonella tester strain TA 1535 with out hamster S9 mix (3 mg/plate) in cells at dose of 25 ug; format: functional, Salmonella enterica subsp. enterica serovar Typhimurium
Method in brief: as §2

Salmonella typhimurium [19] = test: compound was tested for mutagenicity against Salmonella tester strain TA 1535 with hamster S9 mix (3 mg/plate) in cells at dose of 2.5 ug; format: functional, Salmonella enterica subsp. enterica serovar Typhimurium
Method in brief: as §2, with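 “with Aroclor-induced male hamster liver” for “without”, “(3 mg/plate).” for “activation.”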

Salmonella typhimurium [20] = test: compound was tested for mutagenicity against Salmonella tester strain TA 1535 with hamster S9 mix (3 mg/plate) in cells.; format: functional, Salmonella enterica subsp. enterica serovar Typhimurium
Method in brief: as §2, with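 “with Aroclor-induced male hamster liver” for “without”, “(3 mg/plate).” for “activation.”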

Salmonella typhimurium [21] = test: compound was tested for mutagenicity against Salmonella tester strain TA 1535 with hamster S9 mix (3 mg/plate) in cells at dose of 10 ug; format: functional, Salmonella enterica subsp. enterica serovar Typhimurium
Method in brief: as §2, with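 “with Aroclor-induced male hamster liver” for “without”, “(3 mg/plate).” for “activation.”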

Salmonella typhimurium [22] = test: compound was tested for mutagenicity against Salmonella tester strain TA 1535 with out hamster S9 mix (3 mg/plate) in cells at dose of 10 ug; format: functional, Salmonella enterica subsp. enterica serovar Typhimurium
Method in brief: as §2

Salmonella typhimurium [23] = test: compound was tested for mutagenicity against Salmonella tester strain TA 1535 with hamster S9 mix (3 mg/plate) in cells at dose of 100 ug; format: functional, Salmonella enterica subsp. enterica serovar Typhimurium
Method in brief: as §2, with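 “with Aroclor-induced male hamster liver” for “without”, “(3 mg/plate).” for “activation.”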

Salmonella typhimurium [24] = test: compound was tested for mutagenicity against Salmonella tester strain TA 1535 with out hamster S9 mix (3 mg/plate) in cells at dose of 1 ug; format: functional, Salmonella enterica subsp. enterica serovar Typhimurium
Method in brief: as §2

Salmonella typhimurium [25] = test: compound was tested for mutagenicity against Salmonella tester strain TA 1535 with hamster S9 mix (3 mg/plate) in cells. Activity expressed as no. of cells; format: functional, Salmonella enterica subsp. enterica serovar Typhimurium
Method in brief: as §2, with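 “with Aroclor-induced male hamster liver” for “without”, “(3 mg/plate).” for “activation.”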

Salmonella typhimurium [26] = test: compound was tested for mutagenicity against Salmonella tester strain TA 1535 with hamster S9 mix (3 mg/plate) in cells at dose of 5 ug; format: functional, Salmonella enterica subsp. enterica serovar Typhimurium
Method in brief: as §2, with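 “with Aroclor-induced male hamster liver” for “without”, “(3 mg/plate).” for “activation.”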

Salmonella typhimurium [27] = test: compound was tested for mutagenicity against Salmonella tester strain TA 1535 with out hamster S9 mix (3 mg/plate) in cells at dose of 100 ug; format: functional, Salmonella enterica subsp. enterica serovar Typhimurium
Method in brief: as §2

CN(Cc1ccc(C#N)cc1)N=O
No. of revertants per plate (Salmonella typhimurium [1]): 12
Log 1/C [2]: -2.78
No. of revertants per plate (Salmonella typhimurium [3]): 180
Activity (Salmonella typhimurium [4]): 15

CN(Cc1ccc([N+](=O)[O-])cc1)N=O
No. of revertants per plate (Salmonella typhimurium [1]): 23
Log 1/C [2]: -2.202
No. of revertants per plate (Salmonella typhimurium [3]): 176
Activity (Salmonella typhimurium [4]): 19

CN(Cc1ccc(C(=O)O)cc1)N=O
No. of revertants per plate (Salmonella typhimurium [1]): 21
No. of revertants per plate (Salmonella typhimurium [3]): 15
Activity (Salmonella typhimurium [4]): 13

CN(Cc1ccccc1)N=O
No. of revertants per plate (Salmonella typhimurium [1]): 17
No. of revertants per plate (Cricetinae gen. sp.): 14
Log 1/C [2]: -3.416
No. of revertants per plate (Salmonella typhimurium [3]): 60
Activity (Salmonella typhimurium [4]): 19

COc1ccc(CN(C)N=O)cc1
No. of revertants per plate (Salmonella typhimurium [1]): 15
No. of revertants per plate (Salmonella typhimurium [3]): 24
Activity (Salmonella typhimurium [4]): 12

CN(Cc1ccc(F)cc1)N=O
No. of revertants per plate (Salmonella typhimurium [5]): 16
No. of revertants per plate (Salmonella typhimurium [6]): 11
No. of revertants per plate (Salmonella typhimurium [7]): 21
No. of revertants per plate (Salmonella typhimurium [8]): 15
Activity (Salmonella typhimurium [9]): 8
No. of revertants per plate (Salmonella typhimurium [10]): 15
Log 1/C [2]: -2.969
No. of revertants per plate (Salmonella typhimurium [11]): 71
No. of revertants per plate (Salmonella typhimurium [12]): 19
No. of revertants per plate (Salmonella typhimurium [13]): 27
No. of revertants per plate (Salmonella typhimurium [14]): 39
No. of revertants per plate (Salmonella typhimurium [15]): 126
No. of revertants per plate (Salmonella typhimurium [16]): 94
No. of revertants per plate (Salmonella typhimurium [17]): 8
No. of revertants per plate (Salmonella typhimurium [18]): 20
No. of revertants per plate (Salmonella typhimurium [19]): 15
Activity (Salmonella typhimurium [20]): 24
No. of revertants per plate (Salmonella typhimurium [21]): 22
No. of revertants per plate (Salmonella typhimurium [22]): 17
No. of revertants per plate (Salmonella typhimurium [23]): 71
Activity (Salmonella typhimurium [4]): 15
No. of revertants per plate (Salmonella typhimurium [24]): 18
Activity (Salmonella typhimurium [25]): 19
No. of revertants per plate (Salmonella typhimurium [26]): 21
No. of revertants per plate (Salmonella typhimurium [27]): 22

CN(Cc1ccc(Cl)cc1)N=O
No. of revertants per plate (Salmonella typhimurium [5]): 19
No. of revertants per plate (Salmonella typhimurium [6]): 19
No. of revertants per plate (Salmonella typhimurium [7]): 14
No. of revertants per plate (Salmonella typhimurium [8]): 17
Activity (Salmonella typhimurium [9]): 19
No. of revertants per plate (Salmonella typhimurium [10]): 18
Log 1/C [2]: -1.933
No. of revertants per plate (Salmonella typhimurium [11]): 221
No. of revertants per plate (Salmonella typhimurium [12]): 24
No. of revertants per plate (Salmonella typhimurium [13]): 42
No. of revertants per plate (Salmonella typhimurium [14]): 77
No. of revertants per plate (Salmonella typhimurium [15]): 192
No. of revertants per plate (Salmonella typhimurium [16]): 166
No. of revertants per plate (Salmonella typhimurium [17]): 16
No. of revertants per plate (Salmonella typhimurium [18]): 21
No. of revertants per plate (Salmonella typhimurium [19]): 19
Activity (Salmonella typhimurium [20]): 22
No. of revertants per plate (Salmonella typhimurium [21]): 24
No. of revertants per plate (Salmonella typhimurium [22]): 18
No. of revertants per plate (Salmonella typhimurium [23]): 136
Activity (Salmonella typhimurium [4]): 22
No. of revertants per plate (Salmonella typhimurium [24]): 17
Activity (Salmonella typhimurium [25]): 23
No. of revertants per plate (Salmonella typhimurium [26]): 21
No. of revertants per plate (Salmonella typhimurium [27]): 19

CN(Cc1cccc(C#N)c1)N=O
No. of revertants per plate (Salmonella typhimurium [1]): 3053
Log 1/C [2]: -2.139
No. of revertants per plate (Salmonella typhimurium [3]): 185
Activity (Salmonella typhimurium [4]): 14
